Active and inactive are the calls of the source. The rule behind the calls is not given here. Starred links: 1 amine or outer side, 2 acyl side, 3 side chain; linkers in the order of their positions; H or OH if unused. Residues, ends and D or L forms follow the SMILES beside them. *: point of attachment. Piperazinyl(4-RhodamineB) = CCN(CC)c1ccc2c(-c3ccccc3C(=O)N3CCN(*)CC3)c3ccc(=[N+](CC)CC)cc-3oc2c1; Suc = O=C(CCC(=O)[*:2])[*:1]
Legend:
HeLa = experiment: Cytotoxicity against human HeLa cells after 24 hrs by MTT assay; format: functional
Summary of the method: (§1)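 Cells grown at 37 °C with 5% CO2 and treated at about 50–70% confluence in serum-free medium for 24 h. Viability read by MTT and expressed as a percentage of untreated cells. Run in triplicate in at least three independent trials, reported as mean ± standard deviation.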

HT-22 [1] = experiment: Aggregation property of the compound in mouse HT22 cells assessed as intracellular amyloid formation at 15 uM after 1 hr by thioflavin S/DAPI staining based fluorescence microscopic analysis; format: ADME, cell-based; conditions: ht-22, 1 h
Summary of the method: (§2)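 Cells treated with vehicle or 15 μM peptide for 1 h, fixed in 4% PFA for 20 min, stained with 0.005% (w/v) ThS in water for 10 min, washed three times with absolute ethanol, counterstained with DAPI, and imaged by epifluorescence microscopy.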

MDA-MB-231 = experiment: Cytotoxicity against human MDA-MB-231 cells after 24 hrs by MTT assay; format: functional; conditions: for EC50: MDA-MB-231, 24 h, read-out: ED50 (the source's name)
Summary of the method: (§3)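 Per well of a 48-well plate, 1.5 × 10^4 cells were seeded in medium with 10% FBS and grown for at least 24 h, then treated at about 50–60% confluence for 24 h. MTT was added for the final 3 h at 37 °C in the dark. Formazan was dissolved in DMSO and read at 595 nm, as % of untreated cells. Triplicate wells, at least three independent trials.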

MCF-10A = experiment: Cytotoxicity against human MCF10A cells after 24 hrs by MTT assay; format: cell-based; summary of the method: as §3
[2] = Drug localization in nucleus of mouse HT22 cells assessed as punctate formation after 3 hrs by DAPI staining based fluorescence microscopic analysis; format: ADME, subcellular; conditions: ht-22, 3 h
Summary of the method: (§4)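 Rhodamine-labelled peptide (3.5 μM) was given for 3 h at 37 °C. Cells were washed with DMEM and PBS, fixed in 4% PFA for 20 min, nuclei stained with DAPI, and imaged by epifluorescence with 40× air or 60× oil objectives.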

[3] = Drug localization in cytosol of mouse HT22 cells assessed as punctate formation after 3 hrs by DAPI staining based fluorescence microscopic analysis; format: ADME, subcellular, HT-22; summary of the method: as §4
[4] = Drug localization in nucleus of HEK293 cells assessed as punctate formation after 3 hrs by DAPI staining based fluorescence microscopic analysis; format: ADME, subcellular; conditions: human, hek293, 3 h; summary of the method: as §4
[5] = Drug localization in cytosol of HEK293 cells assessed as punctate formation after 3 hrs by DAPI staining based fluorescence microscopic analysis; format: ADME, subcellular; conditions: human; summary of the method: as §4
[6] = Drug localization in nucleus of human HeLa cells assessed as punctate formation after 3 hrs by DAPI staining based fluorescence microscopic analysis; format: ADME, subcellular; summary of the method: as §4
[7] = Drug localization in cytosol of human HeLa cells assessed as punctate formation after 3 hrs by DAPI staining based fluorescence microscopic analysis; format: ADME, subcellular; summary of the method: as §4
[8] = Drug uptake in mouse HT22 cells at 3.5 uM up to 3 hrs by DAPI staining based fluorescence microscopic analysis; format: ADME, cell-based; conditions: ht-22, 3 h
Summary of the method: (§5)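 HT-22 cells were incubated with 3.5 μM rhodamine-labelled peptide for 30 min, 3 h, 6 h and 24 h at 37 °C, then fixed in 4% PFA with DAPI nuclear stain. Per-cell fluorescence was taken as integrated density after background correction.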

[9] = Drug uptake in mouse HT22 cells at 3.5 uM after 6 to 24 hrs by DAPI staining based fluorescence microscopic analysis; format: ADME, cell-based; conditions: ht-22, 3.5 µM; summary of the method: as §5
[10] = Drug localization in late endosomes/lysosomes of mouse Rh-Dextran-labelled HT22 cells at 7.5 uM after 2.5 hrs using fluorescent-labelled peptide by confocal microscopic analysis; format: ADME, subcellular, Late endosome/lysosome; conditions: ht-22, 2.5 h
HT-22 [11] = experiment: Aggregation property of the compound in mouse HT22 cells assessed as intracellular amyloid formation by thioflavin S/DAPI staining based fluorescence microscopic analysis; format: ADME, cell-based; summary of the method: as §2
HT-22 [12] = experiment: Induction of cell death in mouse HT22 cells at 7.5 uM after 3 hrs by thioflavin S/DAPI/propidium iodide staining based fluorescence microscopic analysis; format: functional
Summary of the method: (§6)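 Cells were given vehicle or 7.5 μM peptide for 3 h and stained live with 20 μg mL−1 propidium iodide for 10 min. They were then PBS-washed, fixed in 4% PFA, stained with 0.005% ThS for 10 min, ethanol-washed, counterstained with DAPI and imaged by fluorescence microscopy.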

HT-22 [13] = experiment: Cytotoxicity against mouse HT22 cells after 24 hrs in presence of lysosomal protease inhibitor bafilomycin A1 by MTT assay; format: functional, cell-based
HT-22 [14] = experiment: Cytotoxicity against mouse HT22 cells after 24 hrs in presence of lysosomal protease inhibitor leupeptin by MTT assay; format: functional, cell-based
HT-22 [15] = experiment: Cytotoxicity against mouse HT22 cells after 24 hrs in presence of lysosomal protease inhibitor ammonium chloride by MTT assay; format: functional, cell-based
HEK293 = experiment: Cytotoxicity against HEK293 cells after 24 hrs by MTT assay; format: cell-based; conditions: human, hek293, 24 h; summary of the method: as §1
HT-22 [16] = experiment: Induction of cell death in mouse HT22 cells by thioflavin S/DAPI/propidium iodide staining based fluorescence microscopic analysis; format: functional; summary of the method: as §6
HT-22 [17] = experiment: Induction of endosomal/lysosomal membrane permeabilization in mouse HT22 cells at 15 uM measured after 1 hr by acridine orange dye based fluorescence microscopic analysis; format: functional
[18] = Drug localization in cytosol of mouse Rh-Dextran-labelled HT22 cells at 7.5 uM after 2.5 hrs using fluorescent-labelled peptide by confocal microscopic analysis; format: ADME, subcellular, HT-22

Activity (HT-22 [1])	Compound	Activity (HeLa)	Activity (MCF-10A)	EC50 (MDA-MB-231) [µM]	Activity (HT-22 [13])	Activity (HT-22 [14])	Activity (HT-22 [15])	further results
Not Active	Ac-VQIVYK-NH2	Active	Non-Toxic					Activity (MDA-MB-231): inactive
Not Active	Ac-VQIVKKRRRRRRRRR-NH2	Active						
	CC[C@H](C)[C@H](NC(=O)[C@H](CCC(N)=O)NC(=O)[C@@H](NC(=O)CCC(=O)N1CCN(C(=O)c2ccccc2-c2c3ccc(=[N+](CC)CC)cc-3oc3cc(N(CC)CC)ccc23)CC1)C(C)C)C(=O)N[C@H](C(=O)N[C@@H](Cc1ccc(O)cc1)C(=O)N[C@@H](CCCCN)C(=O)N[C@@H](CCCNC(=N)N)C(=O)N[C@@H](CCCNC(=N)N)C(=O)N[C@@H](CCCNC(=N)N)C(=O)N[C@@H](CCCNC(=N)N)C(=O)N[C@@H](CCCNC(=N)N)C(=O)N[C@@H](CCCNC(=N)N)C(=O)N[C@@H](CCCNC(=N)N)C(=O)N[C@@H](CCCNC(=N)N)C(=O)N[C@@H](CCCNC(=N)N)C(N)=O)C(C)C.[Cl-] ({Piperazinyl(4-RhodamineB)-Suc}-VQIVYKRRRRRRRRR-NH2)							Drug uptake [2]: Active; Drug uptake [3]: Active; Drug uptake [4]: Active; Drug uptake [5]: Active; Drug uptake [6]: Active; Drug uptake [7]: Active; Drug uptake [8]: Active; Drug uptake [9]: Not Active; Drug uptake [10]: Active
	Ac-LAVLFLRRRRRRRRR-NH2		Non-Toxic	20	Active	Active	Active	EC50 (HeLa; read-out: ED50 (the source's name)): 3 µM; Activity (HT-22 [11]): Active; Activity (HT-22 [12]): Active
	Ac-LAVLFL-NH2	Active						
Active	Ac-VQIVYKRRRRRRRRR-NH2	Active	Non-Toxic	5	inactive	inactive	inactive	Activity (HEK293): Non-Toxic; Activity (HT-22 [16]): Active; Activity (HT-22 [17]): Active; Drug uptake [18]: Active

From ChEMBL document CHEMBL4325821, “Novel cell-penetrating-amyloid peptide conjugates preferentially kill cancer cells” (Medchemcomm, 2018)
